Experimental data published in ChEMBL document CHEMBL1154198, “Chemical genetics of Plasmodium falciparum” (Nature, 2010).

Columns and labels:
Plasmodium falciparum [1] = assay: ST_JUDE: Cytotoxicity against Plasmodium falciparum Dd2; type: functional, organism-based
Plasmodium falciparum [2] = assay: ST_JUDE: Plasmodium falciparum 3D7 EC50 (uM) as measured by SYBR green dye; type: functional, organism-based
Plasmodium falciparum [3] = assay: ST_JUDE: Plasmodium falciparum K1 EC50 (uM) as measured by SYBR green dye; type: functional, organism-based
[4] = ST_JUDE: Cytotoxicity using luciferase to measure ATP as an indicator of the viability of human foreskin fibroblast cells (BJ); type: toxicity, cell-based
Trypanosoma brucei = assay: ST_JUDE: Cytotoxicity using luciferase to measure ATP as an indicator of the viability of Trypanosoma brucei; type: functional, organism-based
Leishmania major = assay: ST_JUDE: Cytotoxicity using Alamar Blue to measure viability of Leishmania major; type: functional, organism-based
Outline: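 L. major promastigotes; drug susceptibility read with Alamar Blue.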

Plasmodium falciparum [5] = assay: ST_JUDE: Cytotoxicity against Plasmodium falciparum W2; type: functional, organism-based
Plasmodium falciparum [6] = assay: ST_JUDE: Cytotoxicity against Plasmodium falciparum SB-A6; type: functional, organism-based
Plasmodium falciparum [7] = assay: ST_JUDE: Cytotoxicity against Plasmodium falciparum D10 transfected with yeast DHOD; type: functional, organism-based
[8] = ST_JUDE: Cytotoxicity using luciferase to measure ATP as an indicator of the viability of human Burkitt''s lymphoma lymphoblast cells (Raji); type: toxicity, cell-based
[9] = ST_JUDE: Cytotoxicity using luciferase to measure ATP as an indicator of the viability of human epithelial hepatocellular carcinoma cells (HepG2); type: toxicity, cell-based
Plasmodium falciparum [10] = assay: ST_JUDE: Cytotoxicity against Plasmodium falciparum K1; type: functional, organism-based
Outline: (§1)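 Asexual P. falciparum grown in human erythrocytes, exposed to compounds for 72 h, and growth read as the DNA quantity in treated versus control cultures. Dose-response run at 12 concentrations from 10 μM to 5 nM.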

Plasmodium falciparum [11] = assay: ST_JUDE: Cytotoxicity against Plasmodium falciparum 3D7; type: functional, organism-based; outline: as §1
[12] = ST_JUDE: Cytotoxicity using luciferase to measure ATP as an indicator of the viability of human epithelial embryonic kidney cells (HEK293); type: toxicity, cell-based
Plasmodium falciparum [13] = assay: ST_JUDE: Cytotoxicity against Plasmodium falciparum V1/S; type: functional, organism-based
Toxoplasma gondii = assay: ST_JUDE: Growth inhibition of to Toxoplasma gondii, in human U-2OS cells, as measured by luciferase.; type: functional, organism-based; settings: RH, U2OS
Outline: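 T. gondii parasites engineered to express luciferase; drug sensitivity read by luminescence.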

Structure (SMILES)	EC50 (Plasmodium falciparum [1]) [µM]	EC50 (Plasmodium falciparum [2]) [µM]	EC50 (Plasmodium falciparum [3]) [µM]	EC50 [4] [µM]	EC50 (Trypanosoma brucei) [µM]	EC50 (Leishmania major) [µM]	EC50 (Plasmodium falciparum [5]) [µM]	EC50 (Plasmodium falciparum [6]) [µM]	EC50 (Plasmodium falciparum [7]) [µM]	EC50 [8] [µM]	EC50 [9] [µM]	EC50 (Plasmodium falciparum [10]) [µM]	EC50 (Plasmodium falciparum [11]) [µM]	EC50 [12] [µM]	EC50 (Plasmodium falciparum [13]) [µM]	EC50 (Toxoplasma gondii) [µM]
c1ccc(CCNc2ccnc3cc4ccccc4cc23)cc1	0.15	0.121	0.191	6.62	2.88	> 13.3	0.674	0.171	1	9.53	1.32	0.671	0.267	7.19	0.833	> 17
COc1ccccc1Cn1ccnc1SCC(=O)Nc1cc(C(F)(F)F)ccc1Cl	0.246	0.119	0.17	> 39.1	12.1	> 16.7	2.67	> 10	> 10	> 39.1	> 39.1	0.252	0.19	> 39.1	0.288	> 21.4
CCc1nc2nc(C)cc(Nc3ccc(I)cc3)n2n1	0.456	0.285	0.367	> 39.5	> 37.8	> 16.9	0.595	> 10.1	> 10.1	> 39.5	> 39.5	0.641	0.347	> 39.5	1.16	> 21.6
CCN1/C(=C/c2cccc[n+]2C)C=Cc2cc(C)ccc21	1.7	0.439	0.325	> 32.2	7.21	0.107	> 8.27	2.05	1.54	> 32.2	> 32.2	1.89	1.5	> 32.2	> 8.27	> 17.6
CCOC(=O)c1cccc(NC(=O)CC2C(=O)N(c3ccc(F)cc3)C(=O)N2CCC(C)C)c1 (centres undefined)	0.635	0.593	1.16	> 43.4	11.8	> 18.6	> 11.1	1.06	0.95	> 43.4	> 43.4	> 11.1	0.945	> 43.4	1.07	> 23.8
CCOc1cc(C2CC(=O)NC3=C2C(=O)CC(c2cc(OC)ccc2OC)C3)ccc1O (centres undefined)	1.38	1.07	1.28	> 40.9	> 39.2	> 17.5	1.98	1.13	1.14	> 40.9	> 40.9	1.09	1.05	> 40.9	1.66	> 22.4
Fc1ccc(Nc2nc(NCc3ccccc3)c3ccccc3n2)cc1	0.644	0.901	0.781	15.2	7.89	0.0024	3.54	0.321	0.868	13.7	6.78	0.962	0.626	16.8	2.58	> 22.3
COCCO/C(O)=C1\C(C)=NC2=C(C(=O)CC(c3ccc(OC)c(OC)c3)C2)C1c1ccc(F)cc1 (centres undefined)	0.526	0.253	0.0946	> 42.4	17.4	> 18.2	0.47	2.67	2.99	> 42.4	> 42.4	0.517	0.74	> 42.4	1.62	> 23.2
CC[n+]1c(/C=C/c2ccc(N(C)C)cc2)ccc2cc(OC)ccc21	0.174	1.69	0.707	> 23.2	0.343	0.0005	0.0922	0.702	0.372	0.529	2.99	0.471	0.247	> 23.2	0.43	> 12.7
CCOC(=O)C1=C(C)N=c2s/c(=C\c3cc(Cl)ccc3O)c(=O)n2C1c1ccc(N(C)C)cc1 (centres undefined)	1.82	> 15	1	> 18.2	6.2	> 7.8	> 4.68	2.69	> 4.68	> 18.2	> 18.2	0.446	> 4.68	> 18.2	0.235	> 9.98
CCCCCCCn1ccc(=N)cc1	2.73	3.1	2.52	> 51.4	> 49.3	> 22	> 13.2	4.17	3.84	10.8	> 51.4	2.31	2.19	> 51.4	10.3	> 28.2
COc1ccc(C2CC(=O)NC3=C2C(=O)CC(c2ccc(F)cc2)C3)cc1OC (centres undefined)	1.13	0.661	1.07	> 41.4	> 39.7	> 17.7	1.49	2.09	1.85	> 41.4	> 41.4	1.19	1.44	> 41.4	1.99	> 22.7
COc1ccc(C2CC3=NC(C)=C(C(=O)OC(C)C)C(c4ccccc4Cl)C3=C(O)C2)cc1OC (centres undefined)	0.0582	0.0358	0.0178	> 41.2	6.77	> 17.6	0.0406	0.035	0.0455	> 41.2	> 41.2	0.0538	0.087	> 41.2	0.0876	14.6
CCOc1ccc2nc(C)cc(Nc3ccc(Cl)cc3)c2c1	0.577	0.444	1.34	8.78	8.1	0.379	0.755	0.295	0.536	19.8	7.26	4.08	1.07	21.2	2.77	> 21.7
CSc1ccc2ccccc2[n+]1C	1.53	1.59	0.893	> 37.1	> 35.6	> 15.9	3.21	1.2	1.11	> 37.1	> 37.1	0.588	0.59	> 37.1	1.83	> 20.3
C#CC[n+]1ccn2c(C)ccc2c1CC	1.54	> 15	1.38	> 49.8	> 47.7	> 21.3	3.44	2.53	> 12.8	40.7	> 49.8	1.42	1.68	> 49.8	> 12.8	> 27.3
Cc1ccc(NC(=O)c2c(I)cnn2C)cc1[N+](=O)[O-]	0.822	0.705	1.05	> 45.7	> 43.9	> 19.6	0.583	> 11.7	> 11.7	> 45.7	> 45.7	> 11.7	0.769	> 45.7	3.73	> 25.1
Cc1ccccc1/N=C1\C=C(NS(=O)(=O)c2ccc(F)cc2)c2ccccc2C1=O	0.435	0.497	0.182	5.88	0.946	> 14.9	0.216	0.303	0.161	3.14	6.13	0.0981	0.221	6.29	0.114	> 19.1
Cc1ccc(C2(c3ccc(C)cc3)CC2C(=O)Nc2ccc([N+](=O)[O-])cc2O)cc1 (centres undefined)	2.09	0.658	0.582	11	4.78	> 16.5	1.83	1.83	1.6	10.6	10.7	0.741	1.01	11.4	1.26	> 21.1
